Data reported in ChEMBL document CHEMBL2146437, “Burkholdines from Burkholderia ambifaria: antifungal agents and possible virulence factors” (J Nat Prod, 2012).
Values after ≈ are worked out from the molar mass of the structure shown.

Tests used:
[1] = Toxicity in sheep erythrocytes assessed as concentration required to achieve 10% hemolysis after 1 hr by serial dilution method; format: cell-based, Ovis aries; conditions: erythrocyte
Outline: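 Sheep erythrocytes as a 0.25% suspension in phosphate-buffered saline received compound in 2-fold serial dilutions and were held 1 h at 37 °C. Cells were then pelleted at 1000g for 5 min, and supernatant absorbance was read at 540 nm. The value is the concentration giving 10% hemolysis, reported as mean ± standard deviation of two independent measurements.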

[2] = Ratio of HC10 for sheep erythrocytes to MIC for Candida albicans; format: functional
[3] = test system: Saccharomyces cerevisiae; assay: Antifungal activity against Saccharomyces cerevisiae; format: functional
[4] = test system: Candida albicans; assay: Antifungal activity against Candida albicans; format: functional
[5] = test system: Aspergillus niger; assay: Antifungal activity against Aspergillus niger; format: functional
[6] = test system: Aspergillus niger; assay: Ratio of amphotericin-B MIC to compound MIC for Aspergillus niger; format: functional

SMILES	MIC [3] [µg/mL]	MIC [4] [µg/mL]	MIC [5] [µg/mL]	HC10 [1] [µg/mL]	Ratio [2]	Ratio [6]
CCCCCCCCCCC[C@H](O[C@@H]1OC[C@@H](O)[C@H](O)[C@H]1O)[C@H](O)[C@H](O)C[C@@H]1CC(=O)N[C@H](CO)C(=O)N[C@H]([C@H](O)c2ccc(O)cc2)C(=O)N[C@H](CC(N)=O)C(=O)NCC(=O)N[C@@H](CC(N)=O)C(=O)N[C@@H](CO)C(=O)N[C@@H]([C@H](O)C(N)=O)C(=O)N1	0.4 (≈ 0.325 µM)	12.5 (≈ 10.2 µM)	12.5 (≈ 10.2 µM)	10	1	–
CCCCCCCCCCC[C@H](O[C@H]1OC[C@@H](O)[C@H](O)[C@H]1O)[C@H](O)[C@H](O)C[C@@H]1CC(=O)N[C@H](CO)C(=O)N[C@H]([C@H](O)c2ccc(O)cc2)C(=O)N[C@H](CCN)C(=O)NCC(=O)N[C@@H](CC(N)=O)C(=O)N[C@@H](CO)C(=O)N[C@@H]([C@H](O)C(N)=O)C(=O)N1 [BURKHOLDINE 1215]	0.15 (≈ 0.123 µM)	0.15 (≈ 0.123 µM)	0.15 (≈ 0.123 µM)	5	33	–
CCCCCCCCCCC[C@H](O[C@@H]1OC[C@@H](O)[C@H](O)[C@H]1O)[C@H](O)[C@H](O)C[C@@H]1CC(=O)N[C@H](CO)C(=O)N[C@H]([C@H](O)c2ccc(O)cc2)C(=O)N[C@H](CCN)C(=O)NCC(=O)N[C@@H](CC(N)=O)C(=O)N[C@@H](CO)C(=O)N[C@@H](CC(N)=O)C(=O)N1 [BURKHOLDINES 1119]	0.1 (≈ 0.0833 µM)	0.4 (≈ 0.333 µM)	0.1 (≈ 0.0833 µM)	15	38	25

Now from value to compound, other results behind:

MIC [3] [µg/mL]	MIC [4] [µg/mL]	MIC [5] [µg/mL]	SMILES	HC10 [1] [µg/mL]	Ratio [2]	Ratio [6]
2.5 (≈ 2.71 µM)	2.5 (≈ 2.71 µM)	2.5 (≈ 2.71 µM)	C[C@@H]1[C@H](O)[C@@H](C)/C=C/C=C/C=C/C=C/C=C/C=C/C=C/[C@H](O[C@@H]2O[C@H](C)[C@@H](O)[C@H](N)[C@@H]2O)C[C@@H]2O[C@](O)(C[C@@H](O)C[C@@H](O)[C@H](O)CC[C@@H](O)C[C@@H](O)CC(=O)O[C@H]1C)C[C@H](O)[C@H]2C(=O)O [AMPHOTERICIN B]	–	–	–
1.6 (≈ 1.46 µM)	12.5 (≈ 11.4 µM)	1.6 (≈ 1.46 µM)	CCCCCCCCCCC[C@H](O)[C@H](O)[C@H](O)C[C@@H]1CC(=O)N[C@H](CO)C(=O)N[C@H]([C@H](O)c2ccc(O)cc2)C(=O)N[C@H](CC(N)=O)C(=O)NCC(=O)N[C@@H](CC(N)=O)C(=O)N[C@@H](CO)C(=O)N[C@@H]([C@H](O)C(N)=O)C(=O)N1 (relative stereo)	4.5	0.4	–
2 (≈ 1.65 µM)	31 (≈ 25.5 µM)	2 (≈ 1.65 µM)	CCCCCCCCCCC[C@H](O[C@@H]1OC[C@@H](O)[C@H](O)[C@H]1O)[C@H](O)[C@H](O)C[C@@H]1CC(=O)N[C@H](CO)C(=O)N[C@H]([C@H](O)c2ccc(O)cc2)C(=O)N[C@H](CC(N)=O)C(=O)NCC(=O)N[C@@H](CC(N)=O)C(=O)N[C@@H](CO)C(=O)N[C@@H](CC(N)=O)C(=O)N1 [BURKHOLDINES 1213]	37	1	–
